{"source": "paper PMC3462166", "about": "(Journal of the American Chemical Society, 2012)", "key": {"[1]": {"test_system": "CD22 (Siglec-2) on B cells", "details": "ligand targeting chemotherapeutic loaded liposomes; cited from earlier work"}, "murine Sn": {"molecular_target": "murine Sn (Mus musculus, UniProt Q62230)", "sequence (Q62230 20-136 limits assumed)": "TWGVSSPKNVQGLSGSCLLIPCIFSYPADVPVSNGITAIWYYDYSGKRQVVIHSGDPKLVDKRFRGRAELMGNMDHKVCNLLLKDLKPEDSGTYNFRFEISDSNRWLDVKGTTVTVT", "details": "inhibition of mSn-Fc chimera binding to natural-ligand beads; triplicate, ± SD", "in_short": "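Magnetic beads coated with Neu5Acα2-3Galβ1-4GlcNAc were bound by murine sialoadhesin-Fc chimera in the presence of serial dilutions of competitor (9-N-acyl sialoside analogs). Displacement of bead-bound chimera was read by flow cytometry, and IC50 was taken as the concentration needed to displace the bound chimera. Titrations were run in triplicate, with SD from three independent measurements.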"}, "Sn expressing cells": {"test_system": "Sn expressing cells", "details": "liposomes decorated with the ligand; cited from earlier work"}, "Sn [2]": {"test_system": "Sn", "details": "liposomes decorated with the ligand; cited from earlier work"}, "Sn [3]": {"test_system": "Sn", "details": "natural ligand in a comparable assay; cited from earlier work"}}, "note": "Where “and” joins values, the source holds several entries; their conditions need not be identical. Identical values can stand only once."}
{"compound": "9-N-biphenylcarbamoyl-Neu5Acα2-6Galβ1-4GlcNAc [6′-^BPCNeu5Ac]", "values": [{"measurement": "survival in murine model of human B cell lymphoma", "setting": "[1]", "value": "prolong life"}]}
{"compound": "CC(=O)NC1C(O)OC(CO)C(OC2OC(CO)C(O)C(OC3(C(=O)O)CC(O)C(NC(C)=O)C(C(O)C(O)CNC(=O)c4ccc(-c5ccccc5)cc4)O3)C2O)C1O", "note": "(stereo not drawn) [Compound 1, 9-N-biphenylcarbamoyl-Neu5Acα2-3Galβ1-4GlcNAc]", "values": [{"measurement": "IC50", "setting": "murine Sn", "value": "4.8 µM and 4.82 µM"}, {"measurement": "targeting of Sn expressing cells in vitro", "setting": "Sn expressing cells", "value": "capable of targeting Sn expressing cells in vitro"}, {"measurement": "selectivity for in vivo targeting", "setting": "Sn [2]", "value": "not sufficiently selective"}]}
{"compound": "CC(=O)NC1C(O)OC(CO)C(OC2OC(CO)C(O)C(OC3(C(=O)O)CC(O)C(NC(C)=O)C(C(O)C(O)CNC(=O)c4cc5c(s4)-c4ccccc4OC5)O3)C2O)C1O", "note": "(stereo not drawn) [Compound 2, 9-N-(4H-thieno[3,2-c]chromene-2-carbamoyl)-Neu5Acα 2-3Galβ1-4GlcNAc]", "values": [{"measurement": "IC50", "setting": "murine Sn", "value": "0.38 ± 0.04", "unit": "µM"}]}
{"compound": "Neu5Acα2-3Galβ1-4GlcNAc", "values": [{"measurement": "IC50", "setting": "Sn [3]", "value": 1.3, "unit": "mM"}]}
